Values joined by “and” are separate entries in the source; they are usually repeats but may differ in a detail not shown here. Equal values may be shown once. “Also recorded” adds a separate entry of the source.
Legend:
[1] = system: PNH patients with active hemolysis; experiment: Serum LDH levels, phase 2 study of iptacopan monotherapy; type: in vivo, human; conditions: cohort 2 (50/200 mg bid), until week 12
Procedure, shortened: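 Primary endpoint: serum LDH reduction ≥60% from baseline, or LDH below ULN, at any time up to week 12. Baseline was the mean of the last 3 screening values before randomization. If LDH had not fallen ≥40% by day 15, the dose was to be raised from day 17, and raised further for cohort 1 at day 29, with a maximum of 200 mg twice daily.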

fragment Bb = experiment: Circulating fragment of factor B; type: in vivo, human; conditions: after the first dose of 25 mg twice daily or higher
Procedure, shortened: (§1)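 Adult PNH patients, randomized 1:1, took the test compound 25 mg twice daily for 4 weeks then 100 mg twice daily (cohort 1), or 50 mg then 200 mg twice daily (cohort 2). Alternative-pathway target engagement was measured as circulating fragment Bb and by Wieslab assay. Sigmoid Emax models related both to individual steady-state Ctrough at baseline and after 4 weeks at each dose (days 29, 57).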

[2] = system: PNH patients with active hemolysis; experiment: Safety and tolerability; type: in vivo, human
[3] = system: PNH patients with active hemolysis; experiment: Hb and other markers of hemolysis; type: in vivo, human
Procedure, shortened: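 Secondary hemolysis markers (total and free Hb, bilirubin, reticulocyte count, RBC count, haptoglobin) were measured in PNH patients over 12 weeks of twice-daily test compound. Dosing was 25 mg for 4 weeks then 100 mg (cohort 1), or 50 mg then 200 mg (cohort 2). Baseline for each variable was the mean of all pretreatment values.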

[4] = ref data on file, cited from earlier work
[5] = system: PNH patients with persistent hemolysis despite ongoing treatment with eculizumab; conditions: add-on to eculizumab, week 13; cited from earlier work
PNH-type RBCs = experiment: Flow cytometry of PNH-type RBCs and C3 fragment deposition on RBCs; type: in vivo, human
[6] = Plasma pharmacokinetics of iptacopan; type: in vivo, human
Procedure, shortened: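 Plasma samples were taken predose on days 2, 15, 29 and 57, and at 0.25, 1, 2, 4 and 6 h post-dose on days 29 and 57. Doses were 25/50 mg twice daily for 4 weeks, then 100/200 mg twice daily. Assay was validated LC-MS/MS, LLOQ approximately 1 ng/mL. Cmax, AUC, Ctrough and Tmax were derived noncompartmentally.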

[7] = system: complement alternative pathway; experiment: Wieslab complement assay; type: in vivo, human; conditions: 200 mg twice daily; data not shown
Procedure, shortened: as §1

[8] = until data cutoff, listed as iptacopan
[9] = nonclinical and phase 1 studies

CCO[C@H]1CCN(Cc2c(OC)cc(C)c3[nH]ccc23)[C@H](c2ccc(C(=O)O)cc2)C1 [Iptacopan]
LDH levels maintained by all patients [1]: < 1.5 × ULN
Bb levels (fragment Bb): decreased rapidly
AE by preferred term: Abdominal discomfort ([2]; 25 mg/100 mg, n = 7): 2 (28.6) n (%)
AE by preferred term: Blood alkaline phosphatase increased ([2]; 25 mg/100 mg, n = 7): 1 (14.3) n (%)
AE by preferred term: Cough ([2]; 25 mg/100 mg, n = 7): 2 (28.6) n (%)
AE by preferred term: Headache ([2]; 25 mg/100 mg, n = 7): 1 (14.3) n (%)
AE by preferred term: Oropharyngeal pain ([2]; 25 mg/100 mg, n = 7): 2 (28.6) n (%)
AE by preferred term: Pyrexia ([2]; 25 mg/100 mg, n = 7): 2 (28.6) n (%)
AE by preferred term: Upper respiratory tract infection ([2]; 25 mg/100 mg, n = 7): 2 (28.6) n (%)
AEs leading to discontinuation of study treatment, number of events (nE) ([2]; 25 mg/100 mg, n = 7): 0
AEs leading to discontinuation of study treatment, number of patients ([2]; 25 mg/100 mg, n = 7): 0 nS (%)
AEs of mild intensity, number of events (nE) ([2]; 25 mg/100 mg, n = 7): 29
AEs of mild intensity, number of patients ([2]; 25 mg/100 mg, n = 7): 4 (57.1) nS (%)
AEs of moderate intensity, number of events (nE) ([2]; 25 mg/100 mg, n = 7): 2
AEs of moderate intensity, number of patients ([2]; 25 mg/100 mg, n = 7): 1 (14.3) nS (%)
AEs of severe/serious intensity, number of events (nE) ([2]; 25 mg/100 mg, n = 7): 0
AEs of severe/serious intensity, number of patients ([2]; 25 mg/100 mg, n = 7): 0 nS (%)
Study drug-related AEs leading to discontinuation of study treatment, number of events (nE) ([2]; 25 mg/100 mg, n = 7): 0
Study drug-related AEs leading to discontinuation of study treatment, number of patients ([2]; 25 mg/100 mg, n = 7): 0 nS (%)
Study drug-related AEs, number of events (nE) ([2]; 25 mg/100 mg, n = 7): 6
Study drug-related AEs, number of patients ([2]; 25 mg/100 mg, n = 7): 1 (14.3) nS (%)
Total AEs, number of events (nE) ([2]; 25 mg/100 mg, n = 7): 31
Total AEs, number of patients ([2]; 25 mg/100 mg, n = 7): 4 (57.1) nS (%)
AE by preferred term: Abdominal discomfort ([2]; 50 mg/200 mg, n = 6): 0 n (%)
AE by preferred term: Blood alkaline phosphatase increased ([2]; 50 mg/200 mg, n = 6): 1 (16.7) n (%)
AE by preferred term: Headache ([2]; 50 mg/200 mg, n = 6): 3 (50.0) n (%)
AE by preferred term: Oropharyngeal pain ([2]; 50 mg/200 mg, n = 6): 0 n (%)
AE by preferred term: Pyrexia ([2]; 50 mg/200 mg, n = 6): 0 n (%)
AE by preferred term: Upper respiratory tract infection ([2]; 50 mg/200 mg, n = 6): 0 n (%)
AEs leading to discontinuation of study treatment, number of events (nE) ([2]; 50 mg/200 mg, n = 6): 1
AEs leading to discontinuation of study treatment, number of patients ([2]; 50 mg/200 mg, n = 6): 1 (16.7) nS (%)
AEs of mild intensity, number of events (nE) ([2]; 50 mg/200 mg, n = 6): 6
AEs of mild intensity, number of patients ([2]; 50 mg/200 mg, n = 6): 4 (66.7) nS (%)
AEs of moderate intensity, number of events (nE) ([2]; 50 mg/200 mg, n = 6): 1
AEs of moderate intensity, number of patients ([2]; 50 mg/200 mg, n = 6): 1 (16.7) nS (%)
AEs of severe/serious intensity, number of events (nE) ([2]; 50 mg/200 mg, n = 6): 0
AEs of severe/serious intensity, number of patients ([2]; 50 mg/200 mg, n = 6): 0 nS (%)
Study drug-related AEs leading to discontinuation of study treatment, number of events (nE) ([2]; 50 mg/200 mg, n = 6): 1
Study drug-related AEs leading to discontinuation of study treatment, number of patients ([2]; 50 mg/200 mg, n = 6): 1 (16.7) nS (%)
Study drug-related AEs, number of events (nE) ([2]; 50 mg/200 mg, n = 6): 3
Study drug-related AEs, number of patients ([2]; 50 mg/200 mg, n = 6): 3 (50.0) nS (%)
Total AEs, number of events (nE) ([2]; 50 mg/200 mg, n = 6): 7
Total AEs, number of patients ([2]; 50 mg/200 mg, n = 6): 5 (83.3) nS (%)
Deaths ([2]; 13 patients, until data cutoff): No deaths
Tolerability ([2]; 13 patients, until data cutoff): overall well-tolerated and safe
Tolerability ([2]; 13 patients, until data cutoff, listed as iptacopan): safe and well-tolerated
AE by preferred term: Abdominal discomfort ([2]; Total, n = 13): 2 (15.4) n (%)
AE by preferred term: Blood alkaline phosphatase increased ([2]; Total, n = 13): 2 (15.4) n (%)
AE by preferred term: Cough ([2]; Total, n = 13): 2 (15.4) n (%)
AE by preferred term: Headache ([2]; Total, n = 13): 4 (30.8) n (%)
AE by preferred term: Oropharyngeal pain ([2]; Total, n = 13): 2 (15.4) n (%)
AE by preferred term: Pyrexia ([2]; Total, n = 13): 2 (15.4) n (%)
AE by preferred term: Upper respiratory tract infection ([2]; Total, n = 13): 2 (15.4) n (%)
AEs leading to discontinuation of study treatment, number of events (nE) ([2]; Total, n = 13): 1
AEs leading to discontinuation of study treatment, number of patients ([2]; Total, n = 13): 1 (7.7) nS (%)
AEs of mild intensity, number of events (nE) ([2]; Total, n = 13): 35
AEs of mild intensity, number of patients ([2]; Total, n = 13): 8 (61.5) nS (%)
AEs of moderate intensity, number of events (nE) ([2]; Total, n = 13): 3
AEs of moderate intensity, number of patients ([2]; Total, n = 13): 2 (15.4) nS (%)
AEs of severe/serious intensity, number of events (nE) ([2]; Total, n = 13): 0
AEs of severe/serious intensity, number of patients ([2]; Total, n = 13): 0 nS (%)
Study drug-related AEs leading to discontinuation of study treatment, number of events (nE) ([2]; Total, n = 13): 1
Study drug-related AEs leading to discontinuation of study treatment, number of patients ([2]; Total, n = 13): 1 (7.7) nS (%)
Study drug-related AEs, number of events (nE) ([2]; Total, n = 13): 9
Study drug-related AEs, number of patients ([2]; Total, n = 13): 4 (30.8) nS (%)
Total AEs, number of events (nE) ([2]; Total, n = 13): 38
Total AEs, number of patients ([2]; Total, n = 13): 9 nS (%) and 9 (69.2) nS (%)
Study drug-related AEs, number of patients ([2]; Total, n = 13, listed as iptacopan): 4 nS (%)
Dose dependence of the AE profile of the 2 cohorts ([2]; in vivo): no dose-dependent changes in the AE profile
Severe or serious AEs ([2]; until data cutoff): no severe or serious AEs
Breakthrough hemolysis [2, 8]: no breakthrough hemolysis was observed; also recorded: no thromboembolic events or breakthrough hemolysis were reported
Severe or serious AEs [2, 8]: no severe or serious adverse events reported; also recorded: no serious nor severe AEs
Thromboembolic events ([2]; until data cutoff, no prophylactic anticoagulation): No thromboembolic events were reported; also recorded: no thromboembolic events were observed; also recorded: no thromboembolic events or breakthrough hemolysis were reported
Patients with Hb levels above 120 g/L ([3]; week 12, both cohorts): 5
Patients achieving reticulocyte count ≤150 × 10^9/L, number ([3]; week 12, cohort 1): 4
Patients achieving reticulocyte count ≤150 × 10^9/L, percent ([3]; week 12, cohort 1): 66.7%
Patients with Hb levels above 120 g/L ([3]; week 12, cohort 1): 3
Mean bilirubin level ([3]; week 12, cohort 1, baseline 32.4): 11.7 µmol/L
Mean Hb level ([3]; week 12, cohort 1, baseline 88.5): 115.2 g/L
Mean reticulocyte count ([3]; week 12, cohort 1, baseline 217.6): 1.308e+11 L⁻¹
Patients achieving reticulocyte count ≤150 × 10^9/L, number ([3]; week 12, cohort 2): 4
Patients achieving reticulocyte count ≤150 × 10^9/L, percent ([3]; week 12, cohort 2): 100%
Patients with Hb levels above 120 g/L ([3]; week 12, cohort 2): 2
Mean bilirubin level ([3]; week 12, cohort 2, baseline 35.3): 14.8 µmol/L
Mean Hb level ([3]; week 12, cohort 2, baseline 76.9): 109.0 g/L
Mean reticulocyte count ([3]; week 12, cohort 2, baseline 211.1): 1.048e+11 L⁻¹
Absorption [4, 9]: high absorption
Clearance [4, 9]: moderate clearance
Direct renal excretion (share of clearance) [4]: ~25%
Ethnic sensitivity [4]: no ethnic sensitivity
Food effect [4]: no food effect
Terminal half-life in human plasma [4]: approximately 20 hours
Effect of iptacopan add-on on hemolysis and Hb levels [5]: significant reductions in both intra- and extravascular hemolysis and transfusion-free improvements in Hb levels
Clone size (PNH red blood cells, type II+III) (%), mean, Raw (PNH-type RBCs; Week 12, 25 mg/100 mg (cohort 1), baseline 33.6): 82.9%
Clone size (PNH red blood cells, type II+III) (%), mean, Raw (PNH-type RBCs; Week 12, 50 mg/200 mg (cohort 2), baseline 49.1): 91.1%
Effect on C3d deposition on RBC (PNH-type RBCs; both cohorts): near-total abrogation of C3d deposition on RBC
Dose proportionality of exposure (AUClast and Cmax) ([6]; 25 to 200 mg twice daily): underproportional in relationship to dose
Mean trough level exposures ([6]; doses of ≥50 mg twice daily, steady state): ≥ 900 ng/mL
AUC(0-t) ([6]; human, plasma, oral, 25 mg): 6290 ng·h/mL
AUC(0-t) ([6]; human, plasma, oral, 200 mg): 19900 ng·h/mL
Cmax ([6]; human, plasma, oral, 200 mg): 4520 ng/mL
Suppression of alternative pathway activity (Wieslab assay) [7]: near-maximal inhibition
